# Tests used:
# Plasmodium cynomolgi [1] = assay: Cures in Plasmodium cynomolgi infected Rhesus monkeys (Macaca mulatta) on 0.316 mg/kg/day after 7 days; cured 0 of 1; assay type: functional
# Plasmodium cynomolgi [2] = assay: Cures in Plasmodium cynomolgi infected Rhesus monkeys (Macaca mulatta) on 1 mg/kg/day after 7 days; cured 1 of 1; assay type: functional
# Plasmodium cynomolgi [3] = assay: Cures in Plasmodium cynomolgi infected Rhesus monkeys (Macaca mulatta) on 0.1 mg/kg/day after 7 days (x7); cured 0 of 2; assay type: functional
# Mus musculus [4] = assay: Suppressive blood schizonticidal antimalarial activity evaluated in the trophozoite-induced Plasmodium berghei infection in mice (Mus musculus) at a dose 10 mg/kg given as no. of cures; assay type: functional
# Method in brief: (§1)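 Run at the Rane Laboratory with blood-induced P. berghei infections in mice, five animals per group. A cure is a mouse surviving to 60 days postinfection. Deaths before day 6 are recorded separately as toxic deaths. Activity is scored from the increase in mean survival time over untreated controls, and counts as active when treated MST is more than twice control MST.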
# Mus musculus [5] = assay: Suppressive blood schizonticidal antimalarial activity evaluated in the trophozoite-induced Plasmodium berghei infection in mice (Mus musculus) at a dose 160 mg/kg given as no. of toxic deaths; assay type: functional
# Method in brief: (§2)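 Rane Laboratory mouse test with blood-induced P. berghei infection, five mice per group. Toxic deaths are deaths occurring before the 6th day postinfection.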
# Mus musculus [6] = assay: Suppressive blood schizonticidal antimalarial activity evaluated in the trophozoite-induced Plasmodium berghei infection in mice (Mus musculus) at a dose 40 mg/kg given as number of toxic deaths; assay type: ADME, organism-based; set-up: dose 40 mg/kg; conditions: in vivo; method in brief: as §2
# Mus musculus [7] = assay: Suppressive blood schizonticidal antimalarial activity evaluated in the trophozoite-induced Plasmodium berghei infection in mice (Mus musculus) at a dose 5 mg/kg given as no. of cures; assay type: functional; method in brief: as §1
# Mus musculus [8] = assay: Suppressive blood schizonticidal antimalarial activity evaluated in the trophozoite-induced Plasmodium berghei infection in mice (Mus musculus) at a dose 20 mg/kg given as no. of cures; assay type: functional; method in brief: as §1
# Mus musculus [9] = assay: Suppressive blood schizonticidal antimalarial activity evaluated in the trophozoite-induced Plasmodium berghei infection in mice (Mus musculus) at a dose 2.5 mg/kg; assay type: functional
# Method in brief: (§3)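 Run at the Rane Laboratory in mice infected with blood-induced P. berghei, five animals per group. Activity is the increase in mean survival time over untreated infected controls. A compound counts as active when treated-group MST is more than twice the control MST. Cures are mice surviving at 60 days postinfection.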
# Plasmodium cynomolgi [10] = assay: Cures in Plasmodium cynomolgi infected Rhesus monkeys (Macaca mulatta) on 0.316 mg/kg/day after 7 days; cures 2 of 2; assay type: functional
# Plasmodium berghei [11] = assay: Suppressive blood schizonticidal antimalarial activity evaluated in the trophozoite-induced Plasmodium berghei infection in mice (Mus musculus) at a dose 640 mg/kg given as number of toxic deaths; assay type: toxicity, organism-based; set-up: dose 640 mg/kg; conditions: in vivo; method in brief: as §2
# Plasmodium cynomolgi [12] = assay: Cures in Plasmodium cynomolgi infected Rhesus monkeys (Macaca mulatta) on 1 mg/kg/day after 7 days; cured 2 of 2; assay type: functional
# Mus musculus [13] = assay: Suppressive blood schizonticidal antimalarial activity evaluated in the trophozoite-induced Plasmodium berghei infection in mice (Mus musculus) at a dose 160 mg/kg; assay type: functional; method in brief: as §3
# Mus musculus [14] = assay: Suppressive blood schizonticidal antimalarial activity evaluated in the trophozoite-induced Plasmodium berghei infection in mice (Mus musculus) at a dose 320 mg/kg; assay type: functional; method in brief: as §3
# Mus musculus [15] = assay: Suppressive blood schizonticidal antimalarial activity evaluated in the trophozoite-induced Plasmodium berghei infection in mice (Mus musculus) at a dose 80 mg/kg; assay type: functional; set-up: unit not given beside the values; method in brief: as §3
# Mus musculus [16] = assay: Suppressive blood schizonticidal antimalarial activity evaluated in the trophozoite-induced Plasmodium berghei infection in mice (Mus musculus) at a dose 40 mg/kg; assay type: functional; set-up: unit not given beside the values; method in brief: as §3
# Plasmodium berghei [17] = assay: Blood schizonticidal antimalarial activity in the trophozoite-induced Plasmodium berghei infection in mice (Mus musculus) at 20 mg/kg; assay type: functional; set-up: unit not given beside the values; method in brief: as §3
# Mus musculus [18] = assay: Suppressive blood schizonticidal antimalarial activity evaluated in the trophozoite-induced Plasmodium berghei infection in mice (Mus musculus) at a dose 80 mg/kg given as no. of cures; assay type: functional; method in brief: as §1
# Plasmodium cynomolgi [19] = assay: Cures in Plasmodium cynomolgi infected Rhesus monkeys (Macaca mulatta) on 1 mg/kg/day after 7 days; cured 0 of 1; assay type: functional
# Plasmodium berghei [20] = assay: Blood schizonticidal activity in trophozoite-induced Plasmodium berghei infected mice (Mus musculus) at 40 mg/kg; numbers cured; assay type: functional; method in brief: as §1
# Plasmodium cynomolgi [21] = assay: Cures in Plasmodium cynomolgi infected Rhesus monkeys (Macaca mulatta) on 0.1 mg/kg/day after 7 days; cured 0 of 1; assay type: functional
# Mus musculus [22] = assay: Suppressive blood schizonticidal antimalarial activity evaluated in the trophozoite-induced Plasmodium berghei infection in mice (Mus musculus) at a dose 320 mg/kg given as no. of toxic deaths; assay type: functional; method in brief: as §2
# Mus musculus [23] = assay: Suppressive blood schizonticidal antimalarial activity evaluated in the trophozoite-induced Plasmodium berghei infection in mice (Mus musculus) at a dose 640 mg/kg given as no. of cures; assay type: functional; method in brief: as §1
# Mus musculus [24] = assay: Suppressive blood schizonticidal antimalarial activity evaluated in the trophozoite-induced Plasmodium berghei infection in mice (Mus musculus) at a dose 160 mg/kg given as no. of cures; assay type: functional; method in brief: as §1
# Mus musculus [25] = assay: Suppressive blood schizonticidal antimalarial activity evaluated in the trophozoite-induced Plasmodium berghei infection in mice (Mus musculus) at a dose 10 mg/kg; assay type: functional; method in brief: as §3
# Mus musculus [26] = assay: Suppressive blood schizonticidal antimalarial activity evaluated in the trophozoite-induced Plasmodium berghei infection in mice (Mus musculus) at a dose 320 mg/kg given as number of cures; assay type: functional; method in brief: as §1
# Mus musculus [27] = assay: Suppressive blood schizonticidal antimalarial activity evaluated in the trophozoite-induced Plasmodium berghei infection in mice (Mus musculus) at a dose 80 mg/kg given as no. of toxic deaths; assay type: functional; method in brief: as §2
# Mus musculus [28] = assay: Suppressive blood schizonticidal antimalarial activity evaluated in the trophozoite-induced Plasmodium berghei infection in mice (Mus musculus) at a dose 5 mg/kg; assay type: functional; set-up: unit not given beside the values; method in brief: as §3
# Plasmodium cynomolgi [29] = assay: Cures in Plasmodium cynomolgi infected Rhesus monkeys (Macaca mulatta) on 0.316 mg/kg/day after 7 days; cured 0 of 2; assay type: functional
# Plasmodium cynomolgi [30] = assay: Cures in Plasmodium cynomolgi infected Rhesus monkeys (Macaca mulatta) on 10.0 mg/kg/day after 7 days; cured 1 of 1; assay type: functional
SMILES,Cures/no. of animals (Plasmodium cynomolgi [1]),Cures/no. of animals (Plasmodium cynomolgi [2]),Cures/no. of animals (Plasmodium cynomolgi [3]),Cures (Mus musculus [4]),Toxic deaths (Mus musculus [5]),Cures (Mus musculus [8]),Toxic deaths (Plasmodium berghei [11]),Delta MST (Mus musculus [15]),Delta MST (Mus musculus [16]),Delta MST (Plasmodium berghei [17]),Cures (Mus musculus [18]),Cures/no. of animals (Plasmodium cynomolgi [19]),Cures (Plasmodium berghei [20]),Cures/no. of animals (Plasmodium cynomolgi [21]),Toxic deaths (Mus musculus [22]),Delta MST (Mus musculus [25]),also measured
COc1cc(NC(C)CCCN)c2ncccc2c1OCC(F)(F)F (stereo unspecified),0,1,–,–,–,–,–,–,–,–,–,–,–,–,–,–,–
CCCOc1c(OC)cc(NC(C)CCCN)c2nccc(C)c12 (stereo unspecified),–,1,0,1,5,3,5,–,–,–,–,–,–,–,–,–,Toxic deaths (Mus musculus [6]): 3; Cures (Mus musculus [7]): 1; Delta MST (Mus musculus [9]): 6; Cures/no. of animals (Plasmodium cynomolgi [10]): 2
CCCCCCCCOc1c(OC)cc(NC(C)CCCN)c2ncccc12 (stereo unspecified),0,–,0,–,–,–,1,8.1,6.7,2.9,–,–,–,–,–,–,Cures/no. of animals (Plasmodium cynomolgi [12]): 2; Delta MST (Mus musculus [13]): 12.1; Delta MST (Mus musculus [14]): 6.3
CCCC(CC)Oc1c(OC)cc(NC(C)CCCN)c2ncc(C)cc12 (stereo unspecified),–,–,–,–,4,–,5,–,–,5.3,1,0,1,0,5,–,–
CCCCCCCCCCCCOc1c(OC)cc(NC(C)CCCN)c2nccc(C)c12 (stereo unspecified),–,–,–,–,–,–,–,7.6,6.4,3.2,–,0,–,0,–,2,Cures (Mus musculus [23]): 5; Cures (Mus musculus [24]): 4; Cures (Mus musculus [26]): 5
CCCCC(C)Oc1c(OC)cc(NC(C)CCCN)c2ncc(C)cc12 (stereo unspecified),–,1,–,–,5,2,5,–,–,–,1,–,3,–,5,6.1,–
COCCCCCCOc1c(OC)cc(NC(C)CCCN)c2nccc(C)c12 (stereo unspecified),0,–,0,3,5,2,5,–,–,–,–,–,2,–,–,–,Cures/no. of animals (Plasmodium cynomolgi [12]): 2; Toxic deaths (Mus musculus [6]): 3; Cures (Mus musculus [7]): 1; Delta MST (Mus musculus [9]): 6.9
CCCCOc1c(OC)cc(NC(C)CCCN)c2nccc(C)c12 (stereo unspecified),–,1,0,–,5,5,5,–,–,–,–,–,3,–,5,11,Cures/no. of animals (Plasmodium cynomolgi [10]): 2; Toxic deaths (Mus musculus [27]): 4
COc1cc(NC(C)CCCN)c2nccc(C)c2c1OCCCCCCOc1ccccc1 (stereo unspecified),–,1,–,2,–,4,2,–,–,–,4,–,5,0,2,–,Cures (Mus musculus [24]): 2; Delta MST (Mus musculus [28]): 7.3; Cures/no. of animals (Plasmodium cynomolgi [29]): 0
CCCCCCCCCCOc1c(OC)cc(NC(C)CCCN)c2ncccc12 (stereo unspecified),–,–,–,–,–,–,–,2.9,0.1,0.1,–,0,–,–,–,–,Cures (Mus musculus [23]): 2; Cures/no. of animals (Plasmodium cynomolgi [30]): 1; Delta MST (Mus musculus [13]): 5.7; Delta MST (Mus musculus [14]): 9.3

# From ChEMBL document CHEMBL1123779, “Modifications of primaquine as antimalarials. 4. 5-Alkoxy derivatives of primaquine” (J Med Chem, 1987)
